Assay results from ChEMBL document CHEMBL1641600, “Novel bifunctional alkylating agents, 5,10-dihydropyrrolo[1,2-b]isoquinoline derivatives, synthesis and biological activity” (Bioorg Med Chem, 2011).
The source made the active and inactive calls. The rule behind the calls is not given here.

How the values were obtained:
[1] = tested on: CCRF-CEM; assay: Cytotoxicity against human CCRF-CEM cells after 72 hrs by XTT assay; type: functional, cell-based
Outline: (§1)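 Leukemic CCRF-CEM and its Taxol- and vinblastine-resistant sublines exposed 72 h to six or seven drug concentrations. XTT with phenazine methosulfate added for 6 h at 37 °C; absorbance read at 450 and 630 nm. IC50 obtained from dose-effect data by the median-effect principle.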

[2] = tested on: CCRF-CEM; assay: Ratio of IC50 for Taxol-resistant human CCRF-CEM cells to IC50 for human CCRF-CEM cells
[3] = Cytotoxicity against human OECM1 cells after 72 hrs by Alamar blue assay; type: functional, cell-based; details: OECM1, 72 h
Outline: (§2)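 H1299, PC3, OECM1 and U87 cells exposed 72 h to six or seven drug concentrations. Alamar blue added for 6 h at 37 °C; absorbance read at 570 and 600 nm. IC50 obtained from dose-effect data by the median-effect principle.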

[4] = Cytotoxicity against human U87 cells after 72 hrs by Alamar blue assay; type: functional, cell-based, U-87MG ATCC; details: U-87 MG; outline: as §2
[5] = tested on: HCT-116; assay: Cytotoxicity against human HCT116 cells after 72 hrs by SRB assay; type: functional, cell-based; details: HCT-116, 72 h
Outline: (§3)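 MX-1 breast and HCT-116 colon carcinoma cells exposed 72 h to six or seven drug concentrations. Growth measured by SRB assay with microplate absorbance. IC50 obtained from dose-effect data by the median-effect principle.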

[6] = tested on: PC-3; assay: Cytotoxicity against human PC3 cells after 72 hrs by Alamar blue assay; type: functional, cell-based; details: PC-3, 72 h; outline: as §2
[7] = Cytotoxicity against human H1299 cells after 72 hrs by Alamar blue assay; type: functional, cell-based; details: NCI-H1299, 72 h; outline: as §2
[8] = tested on: CCRF-CEM; assay: Cytotoxicity against vinblastine-resistant human CCRF-CEM cells after 72 hrs by XTT assay; type: functional, cell-based; outline: as §1
[9] = tested on: CCRF-CEM; assay: Cytotoxicity against Taxol-resistant human CCRF-CEM cells after 72 hrs by XTT assay; type: functional, cell-based; outline: as §1
[10] = tested on: MX1; assay: Cytotoxicity against human MX1 cells after 72 hrs by SRB assay; type: functional, cell-based; details: MX1, 72 h; outline: as §3
[11] = tested on: NCI-H1299; assay: Cell cycle arrest in human H1299 cells assessed as accumulation at subG1 phase at 2.5 uM after 24 hrs by propidium iodide staining-based flow cytometry; details: NCI-H1299, 24 h
[12] = tested on: NCI-H1299; assay: Cell cycle arrest in human H1299 cells assessed as accumulation at G2/M phase at 2.5 uM after 24 hrs by propidium iodide staining-based flow cytometry; details: NCI-H1299, 24 h
[13] = tested on: NCI-H1299; assay: Cell cycle arrest in human H1299 cells assessed as accumulation at G2/M phase at 1.25 uM after 24 hrs by propidium iodide staining-based flow cytometry; details: NCI-H1299, 24 h
[14] = tested on: NCI-H1299; assay: Cell cycle arrest in human H1299 cells assessed as accumulation at G2/M phase at 5 uM after 24 hrs by propidium iodide staining-based flow cytometry; details: NCI-H1299, 24 h
[15] = tested on: NCI-H1299; assay: Cell cycle arrest in human H1299 cells assessed as accumulation at S phase at 5 uM after 24 hrs by propidium iodide staining-based flow cytometry; details: NCI-H1299, 24 h
[16] = tested on: NCI-H1299; assay: Cell cycle arrest in human H1299 cells assessed as accumulation at subG1 phase at 1.25 uM after 24 hrs by propidium iodide staining-based flow cytometry; details: NCI-H1299, 24 h
[17] = tested on: NCI-H1299; assay: Cell cycle arrest in human H1299 cells assessed as accumulation at subG1 phase at 5 uM after 24 hrs by propidium iodide staining-based flow cytometry; details: NCI-H1299, 24 h
[18] = tested on: SK-OV-3; assay: Antitumor activity against human SKOV3 cells implanted in mouse assessed as significant suppression in tumor size at 20 mg/kg, iv QD for 4 times measured on day 22
[19] = tested on: MX1; assay: Antitumor activity against human MX1 cells implanted in mouse assessed as complete suppression in tumor size at 30 mg/kg, iv Q2D for 2 times measured on day 8 and 10; type: functional, organism-based; set-up: dose 30 mg/kg
Outline: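 Athymic nu/nu nude mice (outbred Swiss background, male, ≥8 weeks, about 22 g) bearing human tumor xenografts; MX-1 dosed iv Q2D×2 (day 8 and 10), SK-OV-3 dosed iv QD×4 from day 22. Tail-vein injection in DMSO/Tween 80/saline vehicle at the maximal tolerable dose. Tumor volume measured by caliper (length×width×height or width); body weight followed; n = 4.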

[20] = tested on: Nucleic Acid; assay: Induction of Escherichia coli pEGFP-N1 DNA cross-linking at 1 to 20 uM after 2 hrs by alkaline agarose gel shift assay; type: nucleic-acid assay
Outline: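 pEGFP-N1 plasmid DNA (1.5 µg) incubated with compound (1–20 µM) in binding buffer (3 mM NaCl/1 mM sodium phosphate pH 7.4, 1 mM EDTA) for 2 h at 37 °C. Plasmid then linearized with BamHI, ethanol-precipitated, and resolved on alkaline agarose gel into single-stranded and cross-linked bands. Melphalan (1, 5, 10 µM) as positive control.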

[21] = tested on: NCI-H1299; assay: Cell cycle arrest in human H1299 cells assessed as accumulation at G1 phase at 2.5 uM after 24 hrs by propidium iodide staining-based flow cytometry; details: NCI-H1299, 24 h
[22] = tested on: NCI-H1299; assay: Cell cycle arrest in human H1299 cells assessed as accumulation at S phase at 2.5 uM after 24 hrs by propidium iodide staining-based flow cytometry; details: NCI-H1299, 24 h
[23] = tested on: NCI-H1299; assay: Cell cycle arrest in human H1299 cells assessed as accumulation at S phase at 1.25 uM after 24 hrs by propidium iodide staining-based flow cytometry; details: NCI-H1299, 24 h
[24] = tested on: NCI-H1299; assay: Cell cycle arrest in human H1299 cells assessed as accumulation at G1 phase at 5 uM after 24 hrs by propidium iodide staining-based flow cytometry; details: NCI-H1299, 24 h
[25] = tested on: NCI-H1299; assay: Cell cycle arrest in human H1299 cells assessed as accumulation at G1 phase at 1.25 uM after 24 hrs by propidium iodide staining-based flow cytometry; details: NCI-H1299, 24 h

Compound | IC50 [1] [nM] | Ratio IC50 [2] | IC50 [3] [nM] | IC50 [4] [nM] | IC50 [5] [nM] | IC50 [6] [nM] | IC50 [7] [nM] | IC50 [8] [nM] | IC50 [9] [nM] | IC50 [10] [nM] | further results
CCNC(=O)OCc1c(COC(=O)NCC)c(-c2ccc(OC)cc2)n2c1Cc1ccccc1C2 | 370 | 0.58 | 10500 | 17100 | 750 | 18500 | 27600 | 350 | 220 | 1270 | –
Cc1c(COC(=O)NC(C)C)c(COC(=O)NC(C)C)c2n1Cc1ccccc1C2 | 270 | 0.84 | 11800 | 26600 | 1380 | 16900 | 9770 | 140 | 230 | 1280 | –
Cc1c(CO)c(CO)c2n1Cc1ccccc1C2 | 80 | 1.22 | 6100 | 27900 | 290 | 6070 | 2480 | 90 | 100 | 660 | cell population % at 2.5 µM [11]: 26.6%; cell population % at 2.5 µM [12]: 47.3%; cell population % at 1.25 µM [13]: 40.1%; cell population % at 5 µM [14]: 48.4%; cell population % at 5 µM [15]: 24.7%; cell population % at 1.25 µM [16]: 21.6%; cell population % at 5 µM [17]: 26.5%; Activity [18]: Active; Activity [19]: Active; Activity [20]: Active; cell population % at 2.5 µM [21]: 7.7%; cell population % at 2.5 µM [22]: 18.3%; cell population % at 1.25 µM [23]: 32.7%; cell population % at 5 µM [24]: 0.5%; cell population % at 1.25 µM [25]: 5.6%
OCc1c(CO)c(-c2ccc(Cl)cc2)n2c1Cc1ccccc1C2 | 600 | 1.28 | 12000 | 26700 | 3060 | 9850 | 24700 | 720 | 770 | 3280 | –
CCNC(=O)OCc1c(COC(=O)NCC)c(-c2ccc(F)cc2)n2c1Cc1ccccc1C2 | 310 | 1.39 | 12500 | 28400 | 790 | 9590 | 3940 | 570 | 430 | 1510 | –
